Laboratory results taken from ChEMBL document CHEMBL4368909, “Identification of Dihydrofuro[3,4- d]pyrimidine Derivatives as Novel HIV-1 Non-Nucleoside Reverse Transcriptase Inhibitors with Promising Antiviral Activities and Desirable Physicochemical Properties” (J Med Chem, 2019).
Values after ≈ are worked out from the molar mass of the structure shown.

How the values were obtained:
[1] = Selectivity ratio of CC50 for human MT4 cells to EC50 for HIV1 RES056 infected in human MT4 cells; format: toxicity, cell-based; conditions: read-out: Ratio CC50/EC50
[2] = Selectivity ratio of CC50 for human MT4 cells to EC50 for HIV1 3B infected in human MT4 cells; format: toxicity, cell-based; conditions: read-out: Ratio CC50/EC50
[3] = target: Human immunodeficiency virus type 1 reverse transcriptase (Human immunodeficiency virus 1, UniProt Q72547); assay: Inhibition of recombinant HIV1 reverse transcriptase using (DIG)-dUTP and biotin-labeled dNTPs as substrate after 1 hr by ELISA
MT4 = assay: Cytotoxicity against human MT4 cells after 5 days by MTT assay; format: cell-based; conditions: mt4, 120 h
[4] = system: Human immunodeficiency virus 1; assay: Antiviral activity against wild type HIV1 3B infected in human MT4 cells assessed as reduction in virus-induced cytopathic effect after 5 days by MTT assay; format: functional, organism-based; conditions: Human immunodeficiency virus 1, 3B, MT4, 120 h
[5] = system: Human immunodeficiency virus 2; assay: Antiviral activity against HIV2 ROD infected in human MT4 cells assessed as reduction in virus-induced cytopathic effect after 5 days by MTT assay; conditions: Human immunodeficiency virus 2, ISOLATE ROD, MT4, 120 h
[6] = system: Human immunodeficiency virus 1; assay: Antiviral activity against HIV1 RES056 infected in human MT4 cells assessed as reduction in virus-induced cytopathic effect after 5 days by MTT assay; format: functional, organism-based; conditions: Human immunodeficiency virus 1, RES056, MT4, 120 h
[7] = system: Human immunodeficiency virus 1; assay: Resistance factor, ratio of EC50 for HIV1 harboring reverse transcriptase L100I mutant to EC50 for wild type HIV1; format: functional
Method in brief: (§1)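 The resistance factor is the EC50 against the mutant strain divided by the EC50 against wild-type HIV-1. Both were measured in MT-4 cells by MTT read-out of protection from virus-induced cytopathicity.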

[8] = system: Human immunodeficiency virus 1; assay: Resistance factor, ratio of EC50 for HIV1 harboring reverse transcriptase Y188L mutant to EC50 for wild type HIV1; format: functional; method in brief: as §1
[9] = system: Human immunodeficiency virus 1; assay: Antiviral activity against HIV1 harboring reverse transcriptase K103N mutant infected in human MT4 cells assessed as reduction in virus-induced cytopathic effect after 5 days by MTT assay; format: functional, organism-based; conditions: Human immunodeficiency virus 1, MT4, 120 h
[10] = system: Human immunodeficiency virus 1; assay: Resistance factor, ratio of EC50 for HIV1 harboring reverse transcriptase K103N mutant to EC50 for wild type HIV1; format: functional; method in brief: as §1
[11] = system: Human immunodeficiency virus 1; assay: Antiviral activity against HIV1 harboring reverse transcriptase Y188L mutant infected in human MT4 cells assessed as reduction in virus-induced cytopathic effect after 5 days by MTT assay; format: functional, organism-based; conditions: Human immunodeficiency virus 1, MT4, 120 h
[12] = system: Human immunodeficiency virus 1; assay: Antiviral activity against HIV1 harboring reverse transcriptase E138K mutant infected in human MT4 cells assessed as reduction in virus-induced cytopathic effect after 5 days by MTT assay; format: functional, organism-based; conditions: Human immunodeficiency virus 1, MT4, 120 h
[13] = system: Human immunodeficiency virus 1; assay: Antiviral activity against HIV1 harboring reverse transcriptase Y181C mutant infected in human MT4 cells assessed as reduction in virus-induced cytopathic effect after 5 days by MTT assay; format: functional, organism-based; conditions: Human immunodeficiency virus 1, MT4, 120 h
[14] = system: Human immunodeficiency virus 1; assay: Resistance factor, ratio of EC50 for HIV1 harboring reverse transcriptase E138K mutant to EC50 for wild type HIV1; format: functional; method in brief: as §1
[15] = system: Human immunodeficiency virus 1; assay: Antiviral activity against HIV1 harboring reverse transcriptase L100I mutant infected in human MT4 cells assessed as reduction in virus-induced cytopathic effect after 5 days by MTT assay; format: functional, organism-based; conditions: Human immunodeficiency virus 1, MT4, 120 h
[16] = system: Human immunodeficiency virus 1; assay: Antiviral activity against HIV1 harboring reverse transcriptase F227L/V106A double mutant infected in human MT4 cells assessed as reduction in virus-induced cytopathic effect after 5 days by MTT assay; format: functional, organism-based; conditions: Human immunodeficiency virus 1, MT4, 120 h
[17] = system: Human immunodeficiency virus 1; assay: Resistance factor, ratio of EC50 for HIV1 harboring reverse transcriptase F227L/V106A double mutant to EC50 for wild type HIV1; format: functional; method in brief: as §1
[18] = system: Human immunodeficiency virus 1; assay: Resistance factor, ratio of EC50 for HIV1 harboring reverse transcriptase Y181C mutant to EC50 for wild type HIV1; format: functional; method in brief: as §1
[19] = Aqueous solubility of the compound at pH at 2 by HPLC analysis; format: physicochemical; conditions: buffer, pH 2
Method in brief: (§2)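 Aqueous solubility read by HPLC in buffer at pH 2.0, 7.0 or 7.4.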

[20] = Selectivity ratio of CC50 for human MT4 cells to EC50 for HIV1 harboring reverse transcriptase Y188L mutant infected in human MT4 cells; format: toxicity, cell-based; conditions: read-out: Ratio CC50/EC50
[21] = Aqueous solubility of the compound at pH at 7 by HPLC analysis; format: physicochemical; conditions: buffer, pH 7; method in brief: as §2
[22] = Selectivity ratio of CC50 for human MT4 cells to EC50 for HIV1 harboring reverse transcriptase K103N mutant infected in human MT4 cells; format: toxicity, cell-based; conditions: read-out: Ratio CC50/EC50
[23] = Aqueous solubility of the compound in FASSIF by HPLC analysis; format: physicochemical; conditions: simulated gi fluid
Method in brief: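 Solubility read by HPLC in fasted state simulated intestinal fluid (FaSSIF).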

[24] = Selectivity ratio of CC50 for human MT4 cells to EC50 for HIV1 harboring reverse transcriptase F227L/V106A double mutant infected in human MT4 cells; format: toxicity, cell-based; conditions: read-out: Ratio CC50/EC50
[25] = Selectivity ratio of CC50 for human MT4 cells to EC50 for HIV1 harboring reverse transcriptase Y181C mutant infected in human MT4 cells; format: toxicity, cell-based; conditions: read-out: Ratio CC50/EC50
[26] = Selectivity ratio of CC50 for human MT4 cells to EC50 for HIV1 harboring reverse transcriptase E138K mutant infected in human MT4 cells; format: toxicity, cell-based; conditions: read-out: Ratio CC50/EC50
[27] = Selectivity ratio of CC50 for human MT4 cells to EC50 for HIV1 harboring reverse transcriptase L100I mutant infected in human MT4 cells; format: toxicity, cell-based; conditions: read-out: Ratio CC50/EC50

SMILES	selectivity ratio [1]	selectivity ratio [2]	IC50 [3]	CC50 (MT4)	EC50 [4]	EC50 [5]	EC50 [6]	Ratio EC50 [7]	Ratio EC50 [8]	EC50 [9]	Ratio EC50 [10]	EC50 [11]	EC50 [12]	EC50 [13]	Ratio EC50 [14]	EC50 [15]	EC50 [16]	Ratio EC50 [17]	Ratio EC50 [18]	other results
Cc1cc(C#N)cc(C)c1Oc1nc(NC2CCN(Cc3cccc(C(N)=O)c3)CC2)nc2c1CCCC2	50	24400	101 nM	158000 nM	6.5 nM	> 158000 nM	3150 nM													
Cc1cc(C#N)cc(C)c1Oc1nc(NC2CCN(Cc3ccc([N+](=O)[O-])cc3)CC2)nc2c1CSC2	24	2340	129 nM	27100 nM	11.5 nM	> 27100 nM	1140 nM													
Cc1cc(C#N)cc(C)c1Oc1nc(NC2CCN(Cc3ccc([N+](=O)[O-])cc3)CC2)nc2c1CCCC2	4	376	94 nM	29100 nM	77.4 nM	> 29100 nM	6900 nM													
Cc1cc(C#N)cc(C)c1Oc1nc(NC2CCN(Cc3ccc(S(N)(=O)=O)cc3)CC2)nc2c1CCC2			91 nM	> 234000 nM	1.1 nM	58300 nM	25.8 nM	5.3	12.7	11 nM	10	14 nM	42.3 nM	14.2 nM	38.4	5.9 nM	35.6 nM	32.3	12.9	
Cc1cc(C#N)cc(C)c1Oc1nc(NC2CCN(Cc3ccc(S(C)(=O)=O)cc3)CC2)nc2c1CSC2	259	11700	91 nM	45300 nM	3.8 nM	≥ 22700 nM	170 nM													
Cc1cc(C#N)cc(C)c1Oc1nc(NC2CCN(Cc3ccncc3)CC2)nc2c1COC2	871	15900	56 nM	37600 nM	2.3 nM	5120 nM	43.1 nM	1.8	3.3	1.2 nM	0.5	7.8 nM	6.2 nM	4.9 nM	2.6	4.1 nM	10.5 nM	4.4	2.1	solubility [19]: 223 µg/mL (≈ 488 µM); selectivity ratio [20]: 4770; solubility [21]: 14.6 µg/mL (≈ 32 µM); selectivity ratio [22]: 31200; solubility [23]: 8.57 µg/mL (≈ 18.8 µM); selectivity ratio [24]: 3580; selectivity ratio [25]: 7630; selectivity ratio [26]: 6020; selectivity ratio [27]: 9040
Cc1cc(C#N)cc(C)c1Oc1nc(NC2CCN(Cc3ccc(S(N)(=O)=O)cc3)CC2)nc2c1CSC2	36	715	410 nM	26600 nM	37.2 nM	≥ 26700 nM	734 nM													
Cc1cc(C#N)cc(C)c1Oc1nc(NC2CCN(Cc3ccc(C(N)=O)cc3)CC2)nc2c1SCC2	3800	34200	66 nM	165000 nM	4.8 nM	> 165000 nM	43.6 nM	3.3	4.8	5 nM	1.1	22.1 nM	15.3 nM	8.4 nM	3.3	15.2 nM	36.5 nM	7.9	1.8	selectivity ratio [20]: 6590; selectivity ratio [22]: 28900; selectivity ratio [24]: 4000; selectivity ratio [25]: 17300; selectivity ratio [26]: 9520; selectivity ratio [27]: 9580
